Results gathered from unrelated publications.
Lines come from different studies, so protocols differ.
Target: Mitogen-activated protein kinase 14 (MAPK14, Homo sapiens, UniProt Q16539)

Compound | test | setting | remaining binding
O=C(NCCCN1CCOCC1)c1ccc(Nc2nccc(-c3cc4ccccc4s3)n2)cc1 | binding, competition with immobilised ligand | 1 µM | 96%
O=C(Nc1ccc(Oc2ccc(F)cc2)cc1)N1CCc2ncccc2[C@H]1c1ccc(F)cc1 | cell-free assay, competition with immobilised ligand | 1 µM | 100%
C[C@@H]1CN(c2ccc3ncc(-c4ccc5[nH]nc(C6CC6)c5c4)n3n2)C[C@H](C)O1 | binding, competition with immobilised ligand | 0.5 µM | 100%
COc1cnc(Nc2cccc(S(N)(=O)=O)c2)nc1N1CCN(c2ccccc2)CC1 | binding, competition with immobilised ligand | 1 µM | 100%
Nc1ncc2c(n1)-c1c([nH]c3ccc(C#CC4CC4)cc13)CCCC2 | binding, competition with immobilised ligand | 1 µM | 98%
O=C(O)c1cc(-c2ccc(C3CCNCC3)cc2)c2ccc(-c3ccc(C(F)(F)F)cc3)cc2c1 | cell-free assay, competition with immobilised ligand | 1 µM | 100%
CN(C)c1nccc(-c2cnc3ncccn23)n1 | binding | 1 µM | 100%
COc1cnc(Nc2cccc(S(N)(=O)=O)c2)nc1N1CCN(c2ccccc2)C(=O)C1 | binding, competition with immobilised ligand | 1 µM | 100%
Nc1cnc(N2CCc3cc(S(=O)(=O)Nc4c(F)cc(Cl)cc4F)cc(N4CCCC4=O)c32)nc1 | cell-free assay, competition with immobilised ligand | 1 µM | 100%
F[C@@H]1CCN(c2nccc(-c3cnn4ncccc34)n2)C1 | binding | 1 µM | 100%
O=C(O)[C@H]1[C@H](Cn2nnc3ccccc3c2=O)CC[C@@H]1C(=O)c1ccc(OCCC2CCOCC2)cc1 | cell-free assay, competition with immobilised ligand | 1 µM | 85%
O=C(c1ccc(Nc2nccc(-c3cc4ccccc4s3)n2)cc1)N1CCC(N2CCCC2)CC1 | binding, competition with immobilised ligand | 1 µM | 100%
CC(=O)c1c(NS(C)(=O)=O)c2cc(-c3ccc(Cl)cc3)c(-c3ccc(Cl)cc3Cl)nc2n(C)c1=O | cell-free assay, competition with immobilised ligand | 1 µM | 100%
CN(CCCC(F)(F)F)c1nccc(-c2cnn3ncccc23)n1 | binding | 1 µM | 100%
O=C1CCc2cc(Nc3cc(OC4CCOCC4)c([N+](=O)[O-])cc3Cl)ccc2N1 | cell-free assay, competition with immobilised ligand | 1 µM | 100%
N[C@@H]1CCN(c2nccc(-c3cnn4ncccc34)n2)C1 | binding | 1 µM | 100%
CC(C)(C)c1ccc(-c2nc(CBr)nn2-c2cccc(O)c2)cc1 | cell-free assay, competition with immobilised ligand | 10 µM | 100%
COC(=O)Nc1nc2ccc(C(=O)c3ccccc3)cc2[nH]1 | cell-free assay, competition with immobilised ligand | 10 µM | 17%
CNCc1ccccc1-c1csc([C@H](C)Nc2nc(C)nc3cc(OC)c(OC)cc23)c1 | cell-free assay, competition with immobilised ligand | 1 µM | 100%
COc1ccnn2ncc(-c3ccnc(N(C)C)n3)c12 | binding | 1 µM | 87%
CS(=O)(=O)c1cc(C2(NC(=O)c3cncc4c3cnn4-c3ccc(F)cc3)CC2)ccn1 | cell-free assay, competition with immobilised ligand | 1 µM | 100%
C[C@@H]1CCN(c2nccc(-c3cnn4ncccc34)n2)C1 | binding | 1 µM | 100%
O=C(Nc1c[nH]nc1C(=O)NC1CCNCC1)c1cc(F)cc(F)c1 | binding, competition with immobilised ligand | 1 µM | 100%
CN(C)c1ncc(F)c(-c2cnn3ncccc23)n1 | binding | 1 µM | 100%
O=C(c1ccc(Nc2ncc(Cl)c(-c3ccc(Cl)s3)n2)cc1)N1CCC(N2CCCC2)CC1 | binding, competition with immobilised ligand | 1 µM | 91%
